Test [1] has as its system Escherichia coli. Nature of the test: In vitro antibacterial activity was measured against nalidixic acid resistant strain 7 from Escherichia coli KC-14. It counts as functional. The method in brief:
(§1)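 MIC by serial 2-fold agar dilution on Mueller–Hinton agar, inoculum about 10^6 CFU/mL. Plates were incubated 37 °C for 18 h. MIC was the lowest concentration preventing visible growth.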

In test [2] the test system is Escherichia coli. Nature of the test: In vitro antibacterial activity was measured against nalidixic acid resistant strain 1 from Escherichia coli KC-14. It counts as functional. The method, boiled down: as §1
Test [3] has as its system Pseudomonas aeruginosa. Nature of the test: In vitro antibacterial activity against Pseudomonas aeruginosa IFO 3445,Pa(I),(gram-negative). The format is functional. The method in brief: (§2)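 MIC by serial 2-fold agar dilution on Mueller–Hinton agar; inoculum about 10^6 CFU/mL; MIC taken as lowest concentration preventing visible growth after 18 h at 37 °C.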
For test [4], the system named is Escherichia coli. Nature of the test: In vitro antibacterial activity was measured against nalidixic acid resistant strain 3 from Escherichia coli KC-14. The format is functional. The method, boiled down:
as §1

The test system of test [5] is Staphylococcus aureus. Nature of the test: The effect on systematic infection in mice infected with Staphylococcus aureus IID 803, administered perorally. The format is functional. The method, boiled down:
(§3)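 Male ddY mice (20–22 g), five per group, received 0.5 mL bacterial dilution intraperitoneally at 35 or 500 times the 50% lethal dose. Compound was given orally 1 h postinfection, suspended in 0.5% sodium (carboxymethyl)cellulose or dissolved in sterile distilled water. Survival was scored after 1 week. Oral ED50 was reported with 95% confidence limits.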

The subject of test [6] is Staphylococcus aureus. Nature of the test: In vitro antibacterial activity against staphylococcus aureus IID 803,(gram-positive). The format is functional. The method in brief:
as §2

The test system of a further test is Klebsiella pneumoniae. Nature of the test: In vitro antibacterial activity against klebsiella pneumoniae B54,Kp,(gram-negative). The format is functional.
The subject of test [7] is Staphylococcus epidermidis. Nature of the test: In vitro antibacterial activity against staphylococcus epidermidis IAM 1296, (gram-positive). It counts as functional. The method, boiled down:
as §2

Test [8] deals with Staphylococcus aureus. Nature of the test: In vitro antibacterial activity against staphylococcus aureus FDA 209P JC-1,Sa(F)(gram-positive). The format is functional. The method in brief:
as §2

Test [9] relates to Escherichia coli. Nature of the test: In vitro antibacterial activity against Escherichia coli KC-14, Ec(K), (gram-negative). It counts as functional. The method in brief:
as §2

Test [10] deals with Pseudomonas aeruginosa. Nature of the test: The effect on systematic infection in mice infected with Pseudomonas aeruginosa E-2, administered perorally. It counts as functional.
Test [11] deals with Escherichia coli. Nature of the test: In vitro antibacterial activity was measured against nalidixic acid resistant strain 2 from Escherichia coli KC-14. It counts as functional. The method in brief: as §1
In test [12] the test system is Escherichia coli. Nature of the test: In vitro antibacterial activity was measured against nalidixic acid resistant strain 5 from Escherichia coli KC-14. It counts as functional. The method in brief: as §1
Test [13] concerns Pseudomonas aeruginosa. Nature of the test: In vitro antibacterial activity against Pseudomonas aeruginosa E-2,Pa(E),(gram-negative). It counts as functional. The method in brief: as §2
In test [14] the test system is Escherichia coli. Nature of the test: In vitro antibacterial activity was measured against nalidixic acid resistant strain 4 from Escherichia coli KC-14. It counts as functional. The method in brief: as §1
The test system of test [15] is Escherichia coli. Nature of the test: In vitro antibacterial activity against Escherichia coli NIHJ JC-2,(gram-negative).
Test [16] deals with Escherichia coli. Nature of the test: The effect on systematic infection in mice infected with Escherichia coli KC-14, administered perorally. It counts as functional. The method, boiled down:
as §3

For test [17], the system named is Enterococcus faecalis. Nature of the test: In vitro antibacterial activity against Enterococcus faecalis IID 682,[…],(gram-positive). The format is functional. The method, boiled down: as §2
Test [18] relates to Escherichia coli. Nature of the test: In vitro antibacterial activity was measured against nalidixic acid resistant strain 6 from Escherichia coli KC-14. The format is functional. The method in brief: as §1
The test system of test [19] is Pseudomonas aeruginosa. Nature of the test: The effect on systematic infection in mice infected with Pseudomonas aeruginosa, administered perorally. The format is functional. The method in brief:
as §3

In test [20] the test system is Enterococcus faecalis. Nature of the test: In vitro antibacterial activity against Enterococcus faecalis IID 682,Ef.([…]). It counts as functional. The method in brief:
as §2

A word on the MIC: it is the lowest concentration that inhibits growth of the organism. A lower MIC goes with greater potency.

Converted amounts (≈) assume the structure as drawn.

As to `CN1CCN(c2c(F)cc3c(=O)c(C(=O)O)c4scc5n4c3c2OC5)CC1.Cl`, the MIC is 0.2 µg/mL in the test on Escherichia coli [1]; 1.56 µg/mL against Escherichia coli [2]; 0.78 µg/mL against Pseudomonas aeruginosa [3]; 0.39 µg/mL with Escherichia coli [4]; 0.1 µg/mL in the test with Staphylococcus aureus [6]; 0.1 µg/mL against Klebsiella pneumoniae. The MIC in [7] worked out at 0.2 µg/mL; in the test on Staphylococcus aureus [8] it was 0.1 µg/mL; against Escherichia coli [9], 0.1 µg/mL; in the test with Escherichia coli [11] it was 3.13 µg/mL; against Escherichia coli [12], 0.39 µg/mL; against Pseudomonas aeruginosa [13], 0.78 µg/mL. Further, the MIC against Escherichia coli [14] is 0.2 µg/mL; in the test with Escherichia coli [15] it was 0.1 µg/mL; against Enterococcus faecalis [17] it was 0.39 µg/mL; with Escherichia coli [18], 0.39 µg/mL. Besides, the ED50 with Staphylococcus aureus [5] was 8.1 mg/kg; in the test on Pseudomonas aeruginosa [10], 17.7 mg/kg; with Escherichia coli [16] it was 1.01 mg/kg.

As to `CC1COc2c(N3CCNCC3)c(F)cc3c(=O)c(C(=O)O)cn1c23` (configuration not stated), the MIC is 0.39 µg/mL (≈ 1.12 µM) against Escherichia coli [1]; 6.25 µg/mL (≈ 18 µM) against Escherichia coli [2]; 1.56 µg/mL (≈ 4.49 µM) in the test with Pseudomonas aeruginosa [3]; 0.78 µg/mL (≈ 2.25 µM) in the test on Escherichia coli [4]; 0.39 µg/mL (≈ 1.12 µM) with Staphylococcus aureus [6]; 0.1 µg/mL (≈ 0.288 µM) in the test on Klebsiella pneumoniae. In addition, the MIC in test [7] stood at 0.78 µg/mL (≈ 2.25 µM); against Staphylococcus aureus [8], 0.39 µg/mL (≈ 1.12 µM); with Escherichia coli [9], 0.1 µg/mL (≈ 0.288 µM); with Escherichia coli [11] it was 6.25 µg/mL (≈ 18 µM); in the test on Escherichia coli [12], 0.78 µg/mL (≈ 2.25 µM); against Pseudomonas aeruginosa [13] it was 1.56 µg/mL (≈ 4.49 µM). Moreover, the MIC against Escherichia coli [14] was 0.39 µg/mL (≈ 1.12 µM); against Escherichia coli [15] it was 0.1 µg/mL (≈ 0.288 µM); in the test on Enterococcus faecalis [17], 1.56 µg/mL (≈ 4.49 µM); against Escherichia coli [18] it was 0.78 µg/mL (≈ 2.25 µM). Further, the ED50 came out at 11.5 mg/kg in the test on Staphylococcus aureus [5], 22.9 µg/mL (≈ 65.9 µM) in the test on Pseudomonas aeruginosa [19] and 1.1 mg/kg in the test with Escherichia coli [16].

In the case of `COc1c(F)cc2c(=O)c(C(=O)O)c3scc4n3c2c1OC4`, the MIC against Pseudomonas aeruginosa [3] came out at 3.13 µg/mL (≈ 9.74 µM); with Enterococcus faecalis [20] it was 6.25 µg/mL (≈ 19.5 µM); against Staphylococcus aureus [6] it was 0.2 µg/mL (≈ 0.623 µM); with Klebsiella pneumoniae, 0.2 µg/mL (≈ 0.623 µM); in test [7], 0.39 µg/mL (≈ 1.21 µM); in the test with Staphylococcus aureus [8], 0.2 µg/mL (≈ 0.623 µM). The MIC with Escherichia coli [9] was found to be 0.78 µg/mL (≈ 2.43 µM); in the test on Pseudomonas aeruginosa [13] it was 6.25 µg/mL (≈ 19.5 µM); against Enterococcus faecalis [17], 6.25 µg/mL (≈ 19.5 µM).

The values are drawn from ChEMBL document CHEMBL1126175, “Synthesis and antibacterial activity of new tetracyclic quinolone antibacterials” (J Med Chem, 1992).
